# Results as given in ChEMBL document CHEMBL4138255, “Discovery of a Slow Tight Binding LPA1 Antagonist (ONO-0300302) for the Treatment of Benign Prostatic Hyperplasia” (ACS Med Chem Lett, 2017).
# The source made the active and inactive calls. The rule behind the calls is not given here.
# Legend:
# [1] = biological target: T1, Lysophosphatidic acid receptor 1 (Homo sapiens, UniProt Q92633); test: Antagonist activity at recombinant human LPA1 expressed in CHO cells assessed as reduction in LPA-induced intracellular calcium level pretreated followed by LPA addition by Fura-2-AM dye based fluorescence assay; assay type: functional, cell-based
# How it was run: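 LPA-induced Ca²⁺ mobilization in CHO cells stably expressing the LPA1 receptor, with 10 min incubation. IC50 was obtained by nonlinear regression of 4-point dose–response curves, with 95% confidence intervals.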
# [2] = Half life in rat microsomes in presence of NADPH; assay type: ADME, Microsome
# [3] = Half life in human microsomes in presence of NADPH; assay type: ADME, Microsome
# Rattus norvegicus [4] = test: Inhibition of LPA-induced increase of intraurethral pressure in po dosed rat measured after 1 hr; assay type: functional; details: for ED50: read-out: ID50 (the source's name)
# How it was run: (§1)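 Conscious rats were given compound or vehicle (20% STPG) orally, 3 mg/kg. At 1, 3, 6, 9, 12, 18 or 24 h, LPA (300 μg/kg) was injected i.v. and intraurethral pressure was measured under short-term anesthesia. Inhibition was calculated versus vehicle. ID50 was determined from oral dose–response at 1 h.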
# Rattus norvegicus [5] = test: Inhibition of LPA-induced increase of intraurethral pressure in po dosed rat measured after 6 hrs; assay type: functional; how it was run: as §1
# [6] = Total clearance in rat at 1 mg/kg, iv; assay type: ADME, organism-based; details: in vivo
# Rattus norvegicus [7] = test: Inhibition of LPA-induced increase of intraurethral pressure in rat at 3 mg/kg, po measured after 1 hr relative to control; assay type: functional; how it was run: as §1
# Rattus norvegicus [8] = test: Inhibition of LPA-induced increase of intraurethral pressure in rat at 3 mg/kg, po measured after 6 hrs relative to control; assay type: functional; how it was run: as §1
# Canis familiaris [9] = test: Inhibition of LPA-induced increase of intraurethral pressure in dog at 1 to 3 mg/kg, po measured up to 24 hrs; assay type: functional, organism-based; details: Canis lupus familiaris
# How it was run: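 Conscious dogs were dosed orally at 1 or 3 mg/kg. LPA (300 μg/kg i.v.) was injected at 0.5, 1, 2, 4, 6, 9, 12 and 24 h, and intraurethral pressure was measured in conscious animals. Response was expressed as % of each dog's predose (0 h) IUP.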
# Rattus norvegicus [10] = test: Inhibition of LPA-induced increase of intraurethral pressure in rat at 3 mg/kg, po measured up to 12 hrs relative to control; assay type: functional; how it was run: as §1
# [11] = biological target: Lysophosphatidic acid receptor 1 (Rattus norvegicus) (UniProt P61794); test: Antagonist activity at LPA1 in CD(SD)IGS rat urethra assessed as inhibition of LPA-induced urethra contraction at 1 uM pretreated for 30 mins followed by LPA addition; assay type: functional
# How it was run: (§2)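 Isolated rat urethra. Contraction to 10 μM LPA was recorded as 100% control. Medium was exchanged, then 1 μM test compound was added for 30 min and contraction to 10 μM LPA recorded. Tissue was washed with compound-free medium three times every 10 min before each LPA re-challenge, two wash-out rounds. Expressed as % inhibition, mean ± SD, n = 3.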
# [12] = biological target: Lysophosphatidic acid receptor 1 (Rattus norvegicus) (UniProt P61794); test: Antagonist activity at LPA1 in CD(SD)IGS rat urethra assessed as inhibition of LPA-induced urethra contraction at 1 uM pretreated for 30 mins prior to LPA addition followed by compound washout every 10 minutes for 2 times and subsequent LPA stimulation; assay type: functional; how it was run: as §2
# [13] = biological target: T1, Lysophosphatidic acid receptor 1; test: Binding affinity to recombinant human LPA1 expressed in CHO cell membranes measured after 0.5 hrs by scintillation counting method; details: for Bmax: tested as the 3H-labelled form
# [14] = biological target: T1, Lysophosphatidic acid receptor 1; test: Binding affinity to recombinant human LPA1 expressed in CHO cell membranes measured after 1 hr by scintillation counting method; details: for Bmax: tested as the 3H-labelled form
# [15] = biological target: T1, Lysophosphatidic acid receptor 1; test: Binding affinity to recombinant human LPA1 expressed in CHO cell membranes measured after 2 hrs by scintillation counting method; details: for Bmax: tested as the 3H-labelled form
# [16] = biological target: T1, Lysophosphatidic acid receptor 1; test: Binding affinity to recombinant human LPA1 expressed in CHO cell membranes measured after 4 hrs by scintillation counting method; details: for Bmax: tested as the 3H-labelled form
# Rattus norvegicus [17] = test: Inhibition of LPA-induced increase of intraurethral pressure in rat at 3 mg/kg, po measured at 18 hrs relative to control; assay type: functional; how it was run: as §1
# Canis familiaris [18] = test: Inhibition of LPA-induced increase of intraurethral pressure in dog at 1 mg/kg, po measured after 24 hrs relative to control; assay type: functional; details: Canis lupus familiaris
# [19] = biological target: T1, Lysophosphatidic acid receptor 1; test: Binding affinity to recombinant human LPA1 expressed in CHO cell membranes measured after 2 hrs at 4 degC by scintillation counting method
# [20] = biological target: T1, Lysophosphatidic acid receptor 1; test: Binding affinity to recombinant human LPA1 expressed in CHO cell membranes measured after 2 hrs at room temperature by scintillation counting method
# [21] = biological target: T1, Lysophosphatidic acid receptor 1; test: Binding affinity to recombinant human LPA1 expressed in CHO cell membranes measured after 2 hrs at 37 degC by scintillation counting method
# [22] = biological target: T1, Lysophosphatidic acid receptor 1; test: Antagonist activity at recombinant human LPA1 expressed in CHO cell […] pretreated for 24 hrs prior to Fura-2-AM dye addition for 1 hr followed by LPA stimulation measured after 3 mins by fluorescence assay; assay type: functional, cell-based
# How it was run: (§3)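 Ca²⁺ mobilization in CHO cells stably expressing LPA1. Compound was added at cell seeding and incubated 24 h, and was held at the same concentration through Ca²⁺-indicator loading and LPA stimulation. In the wash-out variant, compound was removed before LPA stimulation. IC50 was obtained with 95% confidence intervals.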
# [23] = biological target: T1, Lysophosphatidic acid receptor 1; test: Antagonist activity at recombinant human LPA1 expressed in CHO cell […] pretreated for 24 hrs prior to Fura-2-AM dye addition for 1 hr followed by compound washout and subsequent LPA stimulation measured after 3 mins by fluorescence assay; assay type: functional, cell-based; how it was run: as §3
# Rattus norvegicus [24] = test: Inhibition of LPA-induced increase of intraurethral pressure in rat at 3 mg/kg, po measured after 3 hrs relative to control; assay type: functional; how it was run: as §1
# Lysophosphatidic acid receptor 1 (Rattus norvegicus), sequence (P61794 whole entry): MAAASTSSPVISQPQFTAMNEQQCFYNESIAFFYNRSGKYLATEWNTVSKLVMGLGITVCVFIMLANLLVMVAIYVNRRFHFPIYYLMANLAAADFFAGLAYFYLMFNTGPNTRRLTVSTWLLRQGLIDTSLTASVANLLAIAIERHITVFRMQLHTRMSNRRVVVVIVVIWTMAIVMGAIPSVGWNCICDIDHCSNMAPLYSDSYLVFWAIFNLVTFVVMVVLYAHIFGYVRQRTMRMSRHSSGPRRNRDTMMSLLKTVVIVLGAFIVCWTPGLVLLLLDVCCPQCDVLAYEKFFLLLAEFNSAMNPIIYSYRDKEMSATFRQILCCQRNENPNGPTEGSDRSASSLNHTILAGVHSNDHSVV
# T1 sequence (Q92633 whole entry): as the sequence (P61794 whole entry) above, with A4I, S8I, Q22P, Y40H, V61I, D193E, H194N, V269I, N331S, N335T counted along it
smiles,measurement,setting,value
COc1cc([C@@H](O)[C@@H](CCCc2ccccc2)Cn2cc(CC(=O)O)cn2)cc(OC)c1C,IC50,[1],30 nM
COc1cc([C@@H](O)[C@@H](CCCc2ccccc2)Cn2ccc(CC(=O)O)c2)cc(OC)c1C,IC50,[1],13 nM
same,half-life,[2],< 0.25 h
same,half-life,[3],0.817 h
same,ED50,Rattus norvegicus [4],0.6 mg/kg
same,inhibition (INH),Rattus norvegicus [5],33%
same,clearance,[6],50.1 mL/min/kg
same,inhibition,Rattus norvegicus [7],Active
same,inhibition in vivo at 3 mg/kg,Rattus norvegicus [8],33%
COc1cc([C@@H](O)[C@@H](CC2Cc3ccccc3C2)Cn2ccc(CC(=O)O)c2)cc(OC)c1C,IC50,[1],61 nM
same,half-life,[2],0.567 h
same,half-life,[3],1.08 h
same,clearance,[6],19.2 mL/min/kg
same,inhibition,Canis familiaris [9],Active
same,inhibition in vivo at 3 mg/kg,Rattus norvegicus [10],52%
COc1cc([C@@H](O)[C@@H](CCCc2ccccc2)Cn2cnc(CC(=O)O)c2)cc(OC)c1C,IC50,[1],180 nM
COc1cc(C(=O)N(CCCc2ccccc2)Cc2ccc(CC(=O)O)cc2)cc(OC)c1C,inhibition,[11],Active
same,inhibition,[12],inactive
same,Bmax,[13],3420 cpm
same,Bmax,[14],3560 cpm
same,Bmax,[15],2450 cpm
same,Bmax,[16],2740 cpm
COc1cc([C@@H](O)[C@@H](CC2Cc3ccccc3C2)Cn2ccc(CCC(=O)O)c2)cc(OC)c1C,IC50,[1],86 nM
same,half-life,[2],0.25 h
same,half-life,[3],1.32 h
same,clearance,[6],20.5 mL/min/kg
same,inhibition,Canis familiaris [9],Active
same,inhibition in vivo at 3 mg/kg,Rattus norvegicus [17],47%
same,inhibition in vivo at 1 mg/kg,Canis familiaris [18],30%
same,Bmax,[13],974 cpm
same,Bmax,[14],973 cpm
same,Bmax,[15],942 cpm
same,Bmax,[16],956 cpm
same,Bmax,[19]; tested as the 3H-labelled form,1030 cpm
same,Bmax,[20]; tested as the 3H-labelled form,942 cpm
same,Bmax,[21]; tested as the 3H-labelled form,1110 cpm
same,IC50,[22],0.16 nM
same,IC50,[23],0.19 nM
COc1cc([C@@H](O)[C@@H](CCCc2ccccc2)Cn2ccc(C(=O)O)c2)cc(OC)c1C,IC50,[1],120 nM
COc1cc([C@@H](O)[C@@H](CCCc2cccs2)Cn2ccc(CCC(=O)O)c2)cc(OC)c1C,IC50,[1],45 nM
same,half-life,[2],< 0.25 h
same,half-life,[3],1.25 h
same,inhibition,Rattus norvegicus [8],inactive
same,inhibition in vivo at 3 mg/kg,Rattus norvegicus [24],70%
COc1cc([C@@H](O)[C@@H](CCCc2ccsc2)Cn2ccc(CCC(=O)O)c2)cc(OC)c1C,IC50,[1],38 nM
same,half-life,[2],< 0.25 h
same,half-life,[3],1.1 h
same,inhibition,Rattus norvegicus [8],inactive
same,inhibition in vivo at 3 mg/kg,Rattus norvegicus [24],70%
COc1cc([C@@H](O)[C@@H](CCCc2ccccc2)Cn2cc(CCC(=O)O)cn2)cc(OC)c1C,IC50,[1],34 nM
[3H]C(CN(Cc1ccc(CC(=O)O)cc1)C(=O)c1cc(OC)c(C)c(OC)c1)C([3H])c1ccccc1 (stereo not given),Kd,[13],8.12 nM
same,Kd,[14],6.54 nM
same,Kd,[15],5.96 nM
same,Kd,[16],10.2 nM
[3H]C(C(=O)O)C([3H])c1ccn(C[C@H](CC2Cc3ccccc3C2)[C@H](O)c2cc(OC)c(C)c(OC)c2)c1 (stereo not given in full),Kd,[13],2.34 nM
same,Kd,[14],1.26 nM
same,Kd,[15],0.74 nM
same,Kd,[16],0.49 nM
same,Kd,[19],22.5 nM
same,Kd,[20],0.74 nM
same,Kd,[21],0.34 nM
COc1cc([C@@H](O)[C@@H](CCCc2ccccc2)Cn2ccc(CCC(=O)O)c2)cc(OC)c1C,IC50,[1],22 nM
COc1cc([C@@H](O)[C@@H](CCCc2ccsc2)Cn2ccc(CC(=O)O)c2)cc(OC)c1C,IC50,[1],23 nM
same,half-life,[2],< 0.25 h
same,half-life,[3],1 h
same,clearance,[6],16.4 mL/min/kg
same,inhibition in vivo at 3 mg/kg,Rattus norvegicus [7],75%
same,inhibition in vivo at 3 mg/kg,Rattus norvegicus [8],23%
COc1cc([C@@H](O)[C@@H](CCCc2ccccc2)Cn2ccc(CCC(=O)O)n2)cc(OC)c1C,IC50,[1],40 nM
COc1cc([C@@H](O)[C@@H](CCCc2ccccc2)Cc2ccc(CC(=O)O)cc2)cc(OC)c1C,IC50,[1],61 nM
same,inhibition,Rattus norvegicus [4],Dose-dependent effect
same,ED50,Rattus norvegicus [4],0.97 mg/kg
same,inhibition,[11],Active
same,inhibition,[12],Active
COc1cc(C(=O)C(CCCc2ccccc2)Cc2ccc(CC(=O)O)cc2)cc(OC)c1C (stereo not given),IC50,[1],460 nM
COc1cc([C@@H](O)[C@@H](CCCc2ccccc2)Cn2nc(C)c(CC(=O)O)c2C)cc(OC)c1C,IC50,[1],520 nM
COc1cc(C(=O)N(C/C=C/c2ccccc2)Cc2ccc(CC(=O)O)cc2)cc(OC)c1C,IC50,[1],> 1000 nM
same,half-life,[2],> 3.33 h
same,half-life,[3],2.72 h
COc1cc([C@@H](O)[C@@H](CCCc2ccccc2)Cn2ccc(CC(=O)O)n2)cc(OC)c1C,IC50,[1],32 nM
COc1cc([C@@H](O)[C@@H](CCCc2cccs2)Cn2ccc(CC(=O)O)c2)cc(OC)c1C,IC50,[1],29 nM
same,half-life,[2],< 0.25 h
same,half-life,[3],1.37 h
same,inhibition,Rattus norvegicus [8],inactive
same,inhibition in vivo at 3 mg/kg,Rattus norvegicus [24],70%
